Assay [1] has as its system Lewis lung carcinoma cell line. Put plainly: Effect of compound on Lewis Lung carcinoma after single ip injection on day 1 recorded as animal weight difference of the treated and the control (T-C) at OD of 64-2 mg/kg. Type of assay: functional, Mus musculus.
Assay [2] concerns Lewis lung carcinoma cell line. Nature of the assay: Effect of compound on Lewis Lung carcinoma after single dose injected intraperitoneally on day 1 recorded as animal weight difference of the treated and the control (T-C) at OD of 64 mg/kg. It is filed as functional, Mus musculus. The settings on record: route intraperitoneal.
For assay [3], the system named is Mus musculus. Nature of the assay: Compound tested for the effect on total white blood cell count and reported as percentage change from control on day 5 at 40.25 mg/kg (ip). Type of assay: functional. The method in brief:
(§1)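 Total white blood cell count in mice. Treatment was intraperitoneal at the listed mg/kg doses, 10 mice per group. Counts were taken on days 3, 5 and 7 and expressed as % change from control, with the control being each group's predose value. Significance was taken at p ≤ 0.05.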

Assay [4] concerns Mus musculus. Put plainly: Compound tested for the effect on total white blood cell count and reported as percentage change from control on day 5 at 90.5 mg/kg (ip). Type of assay: functional. The method in brief:
as §1

In assay [5] the test system is Mus musculus. Put plainly: Compound tested for the effect on total white blood cell count and reported as percentage change from control on day 7 at 40.25 mg/kg (ip). It is filed as functional. The method in brief: as §1
For assay [6], the system named is Mus musculus. Nature of the assay: Compound tested for the effect on total white blood cell count and reported as percentage change from control on day 3 at 11.31 mg/kg (ip). It is filed as functional. The method in brief:
as §1

For assay [7], the system named is Mus musculus. Nature of the assay: Compound tested for the effect on total white blood cell count and reported as percentage change from control on day 3 at 22.63 mg/kg (ip). It is filed as functional. The method in brief:
as §1

Assay [8] relates to Mus musculus. Put plainly: Compound tested for the effect on total white blood cell count and reported as percentage change from control on day 3 at 40.25 mg/kg (ip). Type of assay: functional. The method in brief:
as §1

Assay [9] has as its system Mus musculus. Put plainly: Compound tested for the effect on total white blood cell count and reported as percentage change from control on day 3 at 90.5 mg/kg (ip). It is filed as functional. The method in brief:
as §1

For assay [10], the system named is Mus musculus. Put plainly: Compound tested for the effect on total white blood cell count and reported as percentage change from control on day 5 at 22.63 mg/kg (ip). It is filed as functional. The method in brief:
as §1

Assay [11] relates to Lewis lung carcinoma cell line. Put plainly: Effect of compound on Lewis Lung carcinoma after single dose injected intraperitoneally on day 1 recorded as percentage of cured animals at OD of 64 mg/kg. To be noted: Mus musculus, route intraperitoneal.
Assay [12] concerns 3EM 37. Nature of the assay: Compound tested for activity against 3EM 37 mouse ependymoblastoma after single ip injection on day 1 at optimal dose of 128 mg/kg (Dose range 256-16). It is filed as functional. The settings on record: route intraperitoneal.
The subject of assay [13] is 3EM 37. Nature of the assay: Effect of compound on 3EM 37 mouse ependymoblastoma after single ip injection on day 1 recorded as animal weight difference of the treated and the control (T-C) at OD of 100 mg/kg. Type of assay: functional. To be noted: route intraperitoneal.
The subject of assay [14] is 3EM 37. Nature of the assay: Effect of compound on 3EM 37 mouse ependymoblastoma after single ip injection on day 1 recorded as percentage of cured animals at OD of 100 mg/kg. Type of assay: functional. To be noted: route intraperitoneal.
Assay [15] deals with 3EM 37. Put plainly: Compound tested for toxicity against 3EM 37 mouse ependymoblastoma after single ip injection on day 1 at optimal dose (OD) of 100 mg/kg on the 5th day after the injection of the compound; (10/10). To be noted: route intraperitoneal.

“And” between values parts separate entries of the source, which are not always exact repeats. Identical values can stand only once.

One may read the T/C as the ratio of treated to control. For `O=NN(CCCl)C(=O)NCCCl` [CARMUSTINE], the Optimal dose in assay [1] worked out at 32 mg/kg. In addition, in assay [2], the T-C is -3.5 g. The Change was -22% in the assay with Mus musculus [3]; -48% in the assay with Mus musculus [4]; -41% in the assay with Mus musculus [5]; -47% in the assay with Mus musculus [6]; -33% in the assay on Mus musculus [7]; -46% in the assay on Mus musculus [8]. In addition, the Change is -68% in the assay on Mus musculus [9]; -28% and -42% with Mus musculus [10]. In assay [11], this compound gave a T/C of more than 353%.
As for `CC1CCC(NC(=O)N(CCCl)N=O)CC1` (stereo not given) [SEMUSTINE], in the assay on 3EM 37 [12], the Optimal dose came out at 128 mg/kg. The compound also showed a T-C in the assay with 3EM 37 [13] of 1 g. This compound also displayed a T/C with 3EM 37 [14] of 204%. The compound also came in with a Survival with 3EM 37 [15] of 9.

The record behind these values is ChEMBL document CHEMBL1121486, “Synthesis of nitrosourea derivatives of pyridine and piperidine as potential anticancer agents” (1980).
